Results on 3 compounds are retold here after ChEMBL document CHEMBL2034980, “N⁴-Phenyl-substituted 2-acetylpyridine thiosemicarbazones: cytotoxicity against human tumor cells, structure-activity relationship studies and investigation on the mechanism of action” (Bioorg Med Chem, 2012).

The source made the active and inactive calls.

In assay [1] the test system is MCF7. As to the kind of experiment: Cytotoxicity against human MCF7 cells after 48 hrs by MTT assay. In kind it is functional, cell-based. The settings on record: for IC50: MCF7, 48 h, read-out: IC50. The gist of the method: (§1)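 MTT assay. Cells were grown in DMEM with 10% FBS and penicillin/streptomycin at 37 °C under 5% CO2, seeded at 1–2×10^3 cells/well and treated 12 h later with 1×10^-12 to 1×10^-5 M ([…] from DMSO stock, final DMSO <0.5%) for 48 h. MTT was added at 0.5 mg mL⁻¹, formazan dissolved in DMSO and read at 570 nm. IC50 is the concentration giving 50% cytotoxicity. Quadruplicates, ≥3 independent experiments.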
(In general: Tetrazolium dyes change colour on reduction, which living cells bring about.)

Assay [2] in a line: (§2) Cytotoxicity against human U87 cells expressing wild-type p53 after 48 hrs by MTT assay. The class given is functional, cell-based, U-87MG ATCC. The settings on record: U-87 MG, read-out: IC50. The gist of the method:
as §1

Assay [3] has as its system U-87MG ATCC. The description is as §2. In kind it is functional, cell-based. The gist of the method: as §1
The test system of assay [4] is T98G. Put plainly: Cytotoxicity against human T98G cells expressing mutant p53 after 48 hrs by MTT assay. In kind it is functional, cell-based. Particulars: for IC50: read-out: IC50. An outline of the steps: as §1
Assay [5] can be described thus: Haemolytic activity in human RBC after 1 hr by photometry. In kind it is ADME, cell-based. Particulars: Erythrocyte. The gist of the method:
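Human EDTA blood was spun at 700xg for 10 min and the erythrocytes washed three times in cold PBS pH 7.4, then resuspended in it. Cells were incubated with varying compound concentrations for 1 h at 37 °C with shaking. After centrifugation, released haemoglobin was read at 540 nm to give the IC50. Mean ± SD, n = 4.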

Assay [6] relates to MCF7. Put plainly: Induction of apoptosis in human MCF7 cells assessed as irregularities in cellular shape at 1 uM after 48 hrs by DAPI staining. In kind it is functional, cell-based.
Assay [7] relates to MCF7. Put plainly: Induction of apoptosis in human MCF7 cells assessed as cell shrinkage at 1 uM after 48 hrs by DAPI staining. In kind it is functional, cell-based.
Assay [8] concerns MCF7. As to the kind of experiment: Induction of apoptosis in human MCF7 cells assessed as membrane blebbing at 1 uM after 48 hrs by DAPI staining. The class given is functional, cell-based.
In assay [9] the test system is MCF7. Put plainly: Induction of apoptosis in human MCF7 cells assessed as chromatin condensation at 1 uM after 48 hrs by DAPI staining. In kind it is functional, cell-based. The gist of the method:
(§3)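 Cells were treated at 1 μM for 48 h, washed in PBS and fixed in 70% methanol for 30 min at room temperature. They were stained with 0.4 μg mL⁻¹ DAPI for 1 h in the dark, and nuclear condensation and fragmentation were scored by fluorescence microscopy (385–410 nm).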

Assay [10] relates to MCF7. Put plainly: Induction of apoptosis in human MCF7 cells assessed as DNA fragmentation at 1 uM after 48 hrs by DAPI staining. In kind it is functional, cell-based. An outline of the steps:
as §3

Assay [11] deals with T98G. As to the kind of experiment: Induction of apoptosis in human T98G cells assessed as irregularities in cellular shape at 1 uM after 48 hrs by DAPI staining. In kind it is functional, cell-based.
For assay [12], the system named is T98G. Put plainly: Induction of apoptosis in human T98G cells assessed as cell shrinkage at 1 uM after 48 hrs by DAPI staining. In kind it is functional, cell-based.
In assay [13] the test system is T98G. As to the kind of experiment: Induction of apoptosis in human T98G cells assessed as membrane blebbing at 1 uM after 48 hrs […]. The class given is functional, cell-based.
The test system of assay [14] is T98G. As to the kind of experiment: Induction of apoptosis in human T98G cells assessed as chromatin condensation at 1 uM after 48 hrs by DAPI staining. The class given is functional, cell-based. An outline of the steps: as §3
Assay [15] concerns T98G. As to the kind of experiment: Induction of apoptosis in human T98G cells assessed as DNA fragmentation at 1 uM after 48 hrs by DAPI staining. The class given is functional, cell-based. The gist of the method:
as §3

Assay [16] concerns U-87MG ATCC. As to the kind of experiment: Induction of apoptosis in human U87 cells assessed as irregularities in cellular shape at 1 uM after 48 hrs by DAPI staining. In kind it is functional, cell-based.
In assay [17] the test system is U-87MG ATCC. As to the kind of experiment: Induction of apoptosis in human U87 cells assessed as cell shrinkage at 1 uM after 48 hrs by DAPI staining. The class given is functional, cell-based.
Assay [18] has as its system U-87MG ATCC. As to the kind of experiment: Induction of apoptosis in human U87 cells assessed as membrane blebbing at 1 uM after 48 hrs by DAPI staining. The class given is functional, cell-based.
Assay [19] has as its system U-87MG ATCC. As to the kind of experiment: Induction of apoptosis in human U87 cells assessed as chromatin condensation at 1 uM after 48 hrs by DAPI staining. The class given is functional, cell-based. The gist of the method:
as §3

Assay [20] has as its system U-87MG ATCC. Put plainly: Induction of apoptosis in human U87 cells assessed as DNA fragmentation at 1 uM after 48 hrs by DAPI staining. In kind it is functional, cell-based. An outline of the steps: as §3
The subject of assay [21] is MCF7. Put plainly: Induction of apoptosis in human MCF7 cells assessed as appearance of autophagolysosomes at 1 uM after 48 hrs by acridine orange/ethidium bromide staining-based microscopy. In kind it is functional, cell-based. An outline of the steps:
(§4)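 After 48 h at 1 μM, cells were incubated for 15 min in serum-free medium containing 1 μg mL⁻¹ acridine orange and 1 μg mL⁻¹ ethidium bromide. The medium was removed and cells imaged by inverted fluorescence microscopy (530–650 nm). Green/orange nuclear patterns and acidic cytoplasmic vacuoles were scored.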

Assay [22] has as its system T98G. As to the kind of experiment: Induction of apoptosis in human T98G cells assessed as appearance of autophagolysosomes at 1 uM after 48 hrs by acridine orange/ethidium bromide staining-based microscopy. In kind it is functional, cell-based. An outline of the steps:
as §4

Assay [23] relates to U-87MG ATCC. As to the kind of experiment: Induction of apoptosis in human U87 cells assessed as appearance of autophagolysosomes at 1 uM after 48 hrs by acridine orange/ethidium bromide staining-based microscopy. The class given is functional, cell-based. An outline of the steps: as §4
The test system of assay [24] is MCF7. Put plainly: Induction of apoptosis in human MCF7 cells assessed as chromatin condensation at 1 uM after 48 hrs by acridine orange/ethidium bromide staining-based microscopy. The class given is functional, cell-based. An outline of the steps:
as §4

Assay [25] has as its system T98G. Put plainly: Induction of apoptosis in human T98G cells assessed as chromatin condensation at 1 uM after 48 hrs by acridine orange/ethidium bromide staining-based microscopy. In kind it is functional, cell-based. The gist of the method:
as §4

Assay [26] concerns U-87MG ATCC. Put plainly: Induction of apoptosis in human U87 cells assessed as chromatin condensation at 1 uM after 48 hrs by acridine orange/ethidium bromide staining-based microscopy. The class given is functional, cell-based. The gist of the method:
as §4

The species named for assay [27] is Bos taurus. Put plainly: Inhibition of bovine brain tubulin polymerization at 5 to 20 uM after 10 mins by spectrophotometry. An outline of the steps:
(§5)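 Bovine brain tubulin (10 μM; 1 mg mL⁻¹) in 0.8 M monosodium glutamate with 1% DMSO was pre-incubated with compound (four twofold dilutions) at 30 °C, then cooled to 0 °C for 10 min. GTP (0.4 mM) was added and the temperature raised to 37 °C while A350 was followed.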

The test system of assay [28] is HeLa. As to the kind of experiment: Induction of mitotic arrest in human HeLa cells assessed as reduction in cell density by immunofluorescence staining. In kind it is functional, cell-based. An outline of the steps: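 HeLa cells (8000/well), collagen-coated plates, dosed within 4-6 h of seeding in quadruplicate with 10 twofold dilutions or vehicle (DMSO 0.1% final); 18 h at 37 °C, 5% CO2. Formaldehyde fixation, Hoechst 33342 nuclear stain, anti-α-tubulin/anti-phosphohistone H3 immunostaining; automated high-content imaging. Cell density from nuclear counts; EC50 read from dose-response cell density curves.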

Assay [29] deals with HeLa. Put plainly: Induction of mitotic arrest in human HeLa cells assessed as nuclear condensation by Hoechst 33342 staining. In kind it is functional. Particulars: read-out: MEC. The gist of the method:
(§6)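 HeLa cells (8000/well, collagen-coated plates) were dosed in quadruplicate within 4–6 h of seeding with 10 twofold dilutions or vehicle (0.1% DMSO) for 18 h at 37 °C. Cells were fixed, stained with Hoechst 33342 and immunostained for phosphohistone H3 (Ser10) and α-tubulin, then analysed by automated imaging. Positivity threshold: mean of 28 vehicle wells +1 SD. Values reported as MDEC and EC50.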

In assay [30] the test system is HeLa. As to the kind of experiment: Induction of mitotic arrest in human HeLa cells assessed as reduction in tubulin intensity by Hoechst 33342 staining. In kind it is functional. Particulars: read-out: MEC. An outline of the steps: as §6
Assay [31] deals with HeLa. As to the kind of experiment: Induction of mitotic arrest in human HeLa cells assessed as mitotic index measuring phosphohistone H3-positive cells by Hoechst 33342 staining. Particulars: read-out: MEC. The class given is functional. The gist of the method: as §6
The species entered for assay [32] is Bos taurus. As to the kind of experiment: Total inhibition of bovine brain tubulin polymerization at concentration close to compound solubility limit after 10 mins by spectrophotometry. An outline of the steps: as §5

On to `CC(=NNC(=S)Nc1ccc(Cl)cc1)c1ccccn1` (mixture of isomers), for which the Activity result in the assay with MCF7 [1], in the assay on U-87MG ATCC [3] and in the assay on T98G [4] was “Dose-dependent effect” each time. The concentration for half-maximal inhibition (IC50) in the assay on MCF7 [1] was 8.5 nM; in assay [2], 1.7 nM; in the assay with T98G [4], 5.9 nM; in assay [5], more than 10000 nM. Further, the outcome in the assay with MCF7 [6], in the assay with MCF7 [7], in the assay on MCF7 [8], in the assay on MCF7 [9], with MCF7 [10] and in the assay on T98G [11] was Active. Besides, the result in the assay with T98G [12], in the assay on T98G [13], with T98G [14], with T98G [15], in the assay with U-87MG ATCC [16] and in the assay with U-87MG ATCC [17] was Active. For the same compound, the outcome with U-87MG ATCC [18], with U-87MG ATCC [19], in the assay on U-87MG ATCC [20], in the assay with MCF7 [21], with T98G [22] and in the assay with U-87MG ATCC [23] was Active. Moreover, the outcome with MCF7 [24], with T98G [25] and in the assay with U-87MG ATCC [26] was Active. The inhibition entry in the assay listed under Bos taurus [27] is “Active”. Further, the 50% effective concentration (EC50) in the assay on HeLa [28] was 9200 nM. Besides, the minimal effective concentration is 5.8 µM with HeLa [29], 3.6 µM in the assay with HeLa [30] and more than 50 µM in the assay with HeLa [31]. Further, the inhibition result in the assay listed under Bos taurus [32] is “inactive”.

In the case of `CC(=NNC(=S)Nc1ccc([N+](=O)[O-])cc1)c1ccccn1` (mixture of isomers), the Activity entry in the assay with MCF7 [1], with U-87MG ATCC [3] and in the assay with T98G [4] was “Dose-dependent effect” each time. The IC50 with MCF7 [1] was 52 nM; in assay [2], 160 nM; with T98G [4] it was 140 nM; in assay [5] it was more than 10000 nM. The result in the assay on MCF7 [6], in the assay on MCF7 [7], in the assay with MCF7 [8], with MCF7 [9], in the assay with MCF7 [10] and in the assay on T98G [11] was Active. The result in the assay with T98G [12], with T98G [13], with T98G [14], in the assay with T98G [15], with U-87MG ATCC [16] and in the assay with U-87MG ATCC [17] was Active. Besides, the result in the assay on U-87MG ATCC [18], in the assay on U-87MG ATCC [19], in the assay with U-87MG ATCC [20], in the assay on MCF7 [21], in the assay on T98G [22] and with U-87MG ATCC [23] was Active. Also, the result in the assay with MCF7 [24], with T98G [25] and in the assay with U-87MG ATCC [26] was Active.

Regarding `COc1cc2c(c(OC)c1OC)-c1ccc(OC)c(=O)cc1[C@@H](NC(C)=O)CC2` [COLCHICINE], in the assay with HeLa [28], the EC50 is 30 nM. The minimal effective concentration came to 0.01 µM with HeLa [29], 0.01 µM with HeLa [30] and 0.02 µM in the assay with HeLa [31].

For orientation: IC50 means the concentration at which inhibition is half-maximal. One may read the EC50 as the concentration that produces a half-maximal response.
